Calls of active or inactive are those of the source. No cut-off for these calls is given here.

Series [1] deals with T1, Mu-type opioid receptor (Homo sapiens, UniProt P35372). Nature of the series: Displacement of [3H]DAMGO from human mu opioid receptor expressed in CHO cells after 60 mins by liquid scintillation counting. The class given is cell-based. For orientation: In a radioligand displacement assay an active substance lowers the binding of a labelled ligand.
Series [2] addresses Delta-type opioid receptor (Homo sapiens, UniProt P41143). In words: Displacement of [3H]naltrindole from human delta opioid receptor expressed in CHO cells after 3 hrs by liquid scintillation counting. It counts as cell-based. The procedure, abridged: (§1)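 Membranes from CHO cells stably expressing one human opioid receptor, incubated at 25 °C in 50 mM Tris-HCl pH 7.5 with radioligand: [3H]DAMGO 0.25 nM (60 min), [3H]U69,593 1 nM (60 min), [3H]naltrindole 0.2 nM (3 h). […] Filtered on glass fibre (PEI-soaked for kappa), washed, scintillation counted; IC50 by log-probit fit, Ki via Cheng–Prusoff.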

The target of series [3] is T2, Kappa-type opioid receptor (Homo sapiens, UniProt P41145). In words: Displacement of [3H]U69593 from human kappa opioid receptor expressed in CHO cells after 60 mins by liquid scintillation counting. The class given is cell-based. The procedure, abridged:
as §1

For another series, the species on record is Homo sapiens. In words: Selectivity ratio of Ki for human delta opioid receptor to Ki for human kappa opioid receptor.
For series [4], the target named is T1, Mu-type opioid receptor. Nature of the series: Antagonist activity at human mu opioid receptor expressed in CHO cells assessed as inhibition of DAMGO-stimulated [35S]GTPgammaS binding. The class given is functional, cell-based. For orientation: GTPγS is a poorly hydrolysed GTP analogue; its binding reports G protein activation.
Series [5] addresses T2, Kappa-type opioid receptor. Nature of the series: Agonist activity at human kappa opioid receptor expressed in CHO cells assessed as maximal stimulation of [35S]GTPgammaS binding relatiev to U50488. The class given is functional, cell-based. The procedure, abridged: (§2)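 Agonist mode: 12 concentrations of each compound incubated with CHO cells expressing the receptor named in the line; agonist-stimulated [35S]GTPγS binding measured.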

The target of series [6] is T2, Kappa-type opioid receptor. Nature of the series: Antagonist activity at human kappa opioid receptor expressed in CHO cells assessed as inhibition of U50488-stimulated [35S]GTPgammaS binding. It counts as functional, cell-based.
The nature of series [7]: Chemical stability at pH 7.4 buffer assessed as hydrolysis half life. The class given is physicochemical.
Series [8] is described as follows: Chemical stability assessed as hydrolysis half life in presence of porcine liver esterase. It counts as ADME. The conditions noted are these: pig, isolated protein.
In series [9] the target is T1, Mu-type opioid receptor. Nature of the series: Agonist activity at human mu opioid receptor expressed in CHO cells assessed as stimulation of [35S]GTPgammaS binding. The class given is functional, cell-based.
Series [10] has as its target T1, Mu-type opioid receptor. Nature of the series: Agonist activity at human mu opioid receptor expressed in CHO cells assessed as maximal stimulation of [35S]GTPgammaS binding relatiev to DAMGO. It counts as functional, cell-based. The procedure, abridged: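 12 concentrations of each compound incubated with CHO cells expressing the mu receptor; [35S]GTPγS binding stimulation measured, maximal stimulation taken as Emax.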

Series [11] concerns the target T2, Kappa-type opioid receptor. In words: Agonist activity at human kappa opioid receptor expressed in CHO cells assessed as stimulation of [35S]GTPgammaS binding. It counts as functional, cell-based. The procedure, abridged: as §2
Series [12] concerns the target T1, Mu-type opioid receptor. Nature of the series: Antagonist activity at human mu opioid receptor expressed in CHO cells assessed as inhibition of DAMGO-stimulated [35S]GTPgammaS binding at 10 uM. It counts as functional, cell-based.

T2 sequence (P41145 whole entry): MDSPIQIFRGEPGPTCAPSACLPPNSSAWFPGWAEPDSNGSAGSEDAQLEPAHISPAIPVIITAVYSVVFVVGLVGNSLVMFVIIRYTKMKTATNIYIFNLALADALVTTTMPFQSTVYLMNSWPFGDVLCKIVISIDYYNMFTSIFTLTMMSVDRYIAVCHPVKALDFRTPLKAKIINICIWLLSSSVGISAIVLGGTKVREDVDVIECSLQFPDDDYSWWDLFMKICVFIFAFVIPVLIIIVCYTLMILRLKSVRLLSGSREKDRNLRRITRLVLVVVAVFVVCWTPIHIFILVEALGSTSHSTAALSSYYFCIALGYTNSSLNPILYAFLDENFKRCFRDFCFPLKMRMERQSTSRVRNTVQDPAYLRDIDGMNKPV
Sequence of Delta-type opioid receptor (P41143 whole entry): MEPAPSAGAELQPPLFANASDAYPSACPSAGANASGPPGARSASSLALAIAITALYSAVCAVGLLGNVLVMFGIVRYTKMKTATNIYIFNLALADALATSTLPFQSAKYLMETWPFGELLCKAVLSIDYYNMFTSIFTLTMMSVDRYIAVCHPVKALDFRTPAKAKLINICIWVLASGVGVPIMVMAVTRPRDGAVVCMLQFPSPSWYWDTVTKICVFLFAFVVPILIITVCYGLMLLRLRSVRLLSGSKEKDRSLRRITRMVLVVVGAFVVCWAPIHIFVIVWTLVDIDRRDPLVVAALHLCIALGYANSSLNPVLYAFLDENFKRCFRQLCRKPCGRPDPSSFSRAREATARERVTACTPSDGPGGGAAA
T1 sequence (P35372 whole entry): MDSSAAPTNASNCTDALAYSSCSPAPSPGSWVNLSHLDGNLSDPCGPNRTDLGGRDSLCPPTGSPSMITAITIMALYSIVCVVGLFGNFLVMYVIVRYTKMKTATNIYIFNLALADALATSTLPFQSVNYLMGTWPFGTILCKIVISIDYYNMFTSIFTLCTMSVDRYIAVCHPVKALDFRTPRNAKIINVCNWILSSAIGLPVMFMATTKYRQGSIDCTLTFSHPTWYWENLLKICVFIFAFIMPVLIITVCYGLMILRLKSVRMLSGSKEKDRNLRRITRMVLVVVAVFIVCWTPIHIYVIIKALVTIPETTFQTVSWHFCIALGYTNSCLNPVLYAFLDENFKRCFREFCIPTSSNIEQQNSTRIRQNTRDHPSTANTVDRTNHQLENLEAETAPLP

For orientation: Ki means a dissociation constant, usually derived from enzyme kinetics or from competition with a known ligand. Read a high Ki as lower affinity. Take `CC(C)(CCCCCCC(C)(C)C(=O)Oc1ccc2c(c1)[C@@]13CCCC[C@H]1[C@@H](C2)N(CC1CCC1)CC3)C(=O)OCc1ccccc1`: the figures for the inhibitory constant (Ki) (on Mu-type opioid receptor [1]; in series [2]; in [3]) were 8.6 nM, 210 nM and 4.7 nM, respectively. Also, in the series filed under Homo sapiens, the Ratio Ki is 45.
As for `CC(C)(CCCCCCC(C)(C)C(=O)Oc1ccc2c(c1)[C@@]13CCCC[C@H]1[C@@H](C2)N(CC1CCC1)CC3)C(=O)O`, the Ki was 47 nM on Mu-type opioid receptor [1], 390 nM in series [2] and 18 nM in series [3]. In addition, in the series filed under Homo sapiens, the Ratio Ki worked out at 22.
One may read the Emax as the maximal effect, on the per cent scale that the assay sets. As a reminder, the IC50 is the concentration that gives 50% inhibition. In the case of `O=C(CCCCCCCCC(=O)Oc1ccc2c(c1)[C@@]13CCCC[C@H]1[C@@H](C2)N(CC1CCC1)CC3)Oc1ccc2c(c1)[C@@]13CCCC[C@H]1[C@@H](C2)N(CC1CCC1)CC3`, in the series listed under Homo sapiens, the Ratio Ki is 90. Further, at Mu-type opioid receptor [4], the Imax came to 44%. Further, in series [5], the Emax came out at 65%. In addition, in series [6], the IC50 result is listed as “Not Active” and the Imax result is “inactive”. The t1/2 in series [7] was found to be 0.767 h. The t1/2 in series [8] amounted to 1.83 h.
Take `COC(=O)C(C)CCCCCCC(C)C(=O)Oc1ccc2c(c1)[C@@]13CCCC[C@H]1[C@@H](C2)N(CC1CCC1)CC3` (stereo partly drawn): the inhibitory constant (Ki) came to 1.7 nM on Mu-type opioid receptor [1], 42 nM in series [2] and 0.94 nM in series [3]. For the same molecule, the Ratio Ki in the series listed under Homo sapiens turned out to be 45.
As usually defined, the EC50 is the concentration giving half of the maximal effect. Consider `CC(C)(CCCCCCC(C)(C)C(=O)Oc1ccc2c(c1)[C@@]13CCCC[C@H]1[C@@H](C2)N(CC1CCC1)CC3)C(=O)Oc1ccc2c(c1)[C@@]13CCCC[C@H]1[C@@H](C2)N(CC1CCC1)CC3`, for which the Ki turned out to be 0.47 nM on Mu-type opioid receptor [1], 15 nM in series [2] and 0.47 nM in series [3]. The Ratio Ki in the series filed under Homo sapiens came out at 32. Also, the concentration giving a half-maximal response (EC50) on Mu-type opioid receptor [9] worked out at 11 nM; in series [11], 6.4 nM. Further, the figures for the Emax (at Mu-type opioid receptor [10]; in [5]) were 40% and 60%, respectively. Further, the Imax on Mu-type opioid receptor [4] was 50%. Moreover, the IC50 is 81 nM at Mu-type opioid receptor [4] (read-out: IC50) and “Not Active” in [6]. Further, in series [6], the Imax result was “inactive”. The t1/2 stood at 1.68 h in series [7] and 1.67 h in series [8].
`CC(CCCCCCC(C)C(=O)Oc1ccc2c(c1)[C@@]13CCCC[C@H]1[C@@H](C2)N(CC1CCC1)CC3)C(=O)O` (stereo partly drawn): the Ki on Mu-type opioid receptor [1] came to 0.46 nM; in series [2] it was 20 nM; in series [3], 0.42 nM. The Ratio Ki in the series listed under Homo sapiens was 48. Further, the EC50 turned out to be 13 nM at Mu-type opioid receptor [9] and 4.9 nM in series [11]. For the same molecule, the maximal effect (Emax) at Mu-type opioid receptor [10] was found to be 25%; in series [5] it was 58%. In addition, the half-inhibitory concentration (IC50) result (at Mu-type opioid receptor [4] (cho); in [6]) was “Not Active” throughout. Besides, the Imax on Mu-type opioid receptor [12] is 48%. For the same molecule, in series [6], the Imax entry is “inactive”.
As for `CC(CCCCC(C)C(=O)Oc1ccc2c(c1)[C@@]13CCCC[C@H]1[C@@H](C2)N(CC1CCC1)CC3)C(=O)Oc1ccc2c(c1)[C@@]13CCCC[C@H]1[C@@H](C2)N(CC1CCC1)CC3` (stereo partly drawn), the results for the Ki (on Mu-type opioid receptor [1]; in series [2]; in [3]) were 2.9 nM, 50 nM and 2.2 nM, respectively. In addition, the Ratio Ki in the series listed under Homo sapiens is 23. Besides, the t1/2 in series [7] was 3.68 h; in [8] it was 1.9 h.
As for `O=C(O)CCCCCCCCC(=O)Oc1ccc2c(c1)[C@@]13CCCC[C@H]1[C@@H](C2)N(CC1CCC1)CC3`, the Ki at Mu-type opioid receptor [1] came out at 0.71 nM; in series [2] it was 18 nM; in [3] it was 0.29 nM. In addition, the concentration giving a half-maximal response (EC50) is 3 nM on Mu-type opioid receptor [9] and 2.8 nM in [11]. For the same molecule, the maximal effect (Emax) amounted to 110% at Mu-type opioid receptor [10] and 75% in [5]. The Imax entry (on Mu-type opioid receptor [4]; in series [6]) was “inactive” in each case. The IC50 entry (on Mu-type opioid receptor [4] (cho); in [6]) was “Not Active” in each case.
Turning to `C=CCN1CC[C@]23c4c5ccc(OC(=O)CCCCCCCCC(=O)Oc6ccc7c(c6)[C@@]68CCCC[C@H]6C(C7)N(CC6CCC6)CC8)c4O[C@H]2CCC[C@H]3[C@H]1C5`, the Ki amounted to 0.43 nM on Mu-type opioid receptor [1], 39 nM in series [2] and 0.13 nM in [3]. The Ratio Ki in the series listed under Homo sapiens was 300. Further, the EC50 at Mu-type opioid receptor [9] was 2 nM; in series [11], 1.6 nM. In addition, the Emax stood at 34% at Mu-type opioid receptor [10] and 86% in series [5]. In addition, the Imax on Mu-type opioid receptor [4] stood at 73%. Further, the results for the half-inhibitory concentration (IC50) (at Mu-type opioid receptor [4] (read-out: IC50); in [6]) were 25 nM and “Not Active”, respectively. In addition, the Imax result in series [6] was “inactive”.
On to `CC(CCCCCCC(C)C(=O)Oc1ccc2c(c1)[C@@]13CCCC[C@H]1[C@@H](C2)N(CC1CCC1)CC3)C(=O)Oc1ccc2c(c1)[C@@]13CCCC[C@H]1[C@@H](C2)N(CC1CCC1)CC3` (stereo partly drawn), for which the inhibition constant Ki is 0.95 nM on Mu-type opioid receptor [1], 37 nM in [2] and 0.62 nM in series [3]. Also, in the series filed under Homo sapiens, the Ratio Ki came out at 60. In addition, the EC50 worked out at 7.1 nM on Mu-type opioid receptor [9] and 7.3 nM in series [11]. Moreover, the Emax at Mu-type opioid receptor [10] is 26%; in [5] it was 54%. For the same molecule, the Imax on Mu-type opioid receptor [4] was determined as 50%. For the same molecule, the IC50 on Mu-type opioid receptor [4] (read-out: IC50) is 140 nM; in series [6] it was “Not Active”. Moreover, the Imax result in series [6] is “inactive”. Moreover, the t1/2 came out at 1.38 h in [7] and 2.18 h in series [8].

The values are drawn from ChEMBL document CHEMBL1154777 (J Med Chem, 2009).
